ChEMBL document CHEMBL2176896, “Phthalazine derivatives containing imidazole rings behave as Fe-SOD inhibitors and show remarkable anti-T. cruzi activity in immunodeficient-mouse mode of infection” (J Med Chem, 2012)
Calls of active or inactive are those of the source. No cut-off for these calls is given here.

Columns and labels:
Trypanosoma cruzi [1] = assay: Effect on glucose metabolism in Trypanosoma cruzi IRHOD/VO/2008/SN3 epimastigotes assessed as excreted L-lactate level at IC25 level incubated for 96 hrs at 28 degC by [1H]NMR spectroscopy
Trypanosoma cruzi [2] = assay: Effect on glucose metabolism in Trypanosoma cruzi IRHOD/VO/2008/SN3 epimastigotes assessed as excreted ethanol level at IC25 level incubated for 96 hrs at 28 degC by [1H]NMR spectroscopy
[3] = Selectivity index, ratio of IC50 for SOD1 in human erythrocytes to IC50 for Trypanosoma cruzi IRHOD/VO/2008/SN3 epimastigotes Iron superoxide dismutase; type: cell-based
Trypanosoma cruzi [4] = assay: Effect on glucose metabolism in Trypanosoma cruzi IRHOD/VO/2008/SN3 epimastigotes assessed as excreted succinate level at IC25 level incubated for 96 hrs at 28 degC by [1H]NMR spectroscopy
Trypanosoma cruzi [5] = assay: Antitrypanosomal activity against Trypanosoma cruzi IRHOD/VO/2008/SN3 metacyclic forms infected in african green monkey Vero cells assessed as inhibition of infection rate at IC25 level 0.5 to 10 days; type: functional
Summary of the method: (§1)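 Vero cells in RPMI infected with metacyclic forms at 10:1. Compounds added at IC25 immediately after infection for 12 h at 37 °C, 5% CO2, then washed off. Cultures grown 10 days with fresh medium every 48 h. Giemsa slides scored for % infected cells and amastigotes per cell (>100 cells); trypomastigotes in medium counted. Mean of four.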

Trypanosoma cruzi [6] = assay: Antitrypanosomal activity against Trypanosoma cruzi IRHOD/VO/2008/SN3 epimastigotes incubated for 72 hrs; conditions: IRHOD/VO/2008/SN3, 72 h
Trypanosoma cruzi [7] = assay: Antitrypanosomal activity against Trypanosoma cruzi IRHOD/VO/2008/SN3 isolated from mouse blood trypomastigotes incubated for 24 hrs; type: functional, organism-based; conditions: IRHOD/VO/2008/SN3, Blood
Summary of the method: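 Blood from BALB/c mice 7 days post-infection, drawn by cardiac puncture into 3.8% citrate (7:3). Compounds in PBS at 10, 25 and 50 μM final, mixed with infected blood (~1 × 10^6 parasites/mL). Shaken 10 min at room temperature, held 24 h at 4 °C. Parasites counted at 1:100 dilution against a PBS control.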

Trypanosoma cruzi [8] = assay: Antitrypanosomal activity against Trypanosoma cruzi IRHOD/VO/2008/SN3 intracellular amastigotes infected in african green monkey Vero cells incubated for 72 hrs; type: functional, organism-based; conditions: IRHOD/VO/2008/SN3, Vero
Summary of the method: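 Vero cells (1 × 10^4/well) grown 2 days on coverslips, then infected with metacyclic forms at 10:1 for 24 h at 37 °C. Extracellular parasites washed off. Compounds at 1–100 μM for 72 h in RPMI with 10% FBS. Amastigotes counted on methanol-fixed, Giemsa-stained slides against untreated cultures. Mean of four determinations; IC50.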

Trypanosoma cruzi [9] = assay: Antitrypanosomal activity against Trypanosoma cruzi IRHOD/VO/2008/SN3 metacyclic forms infected in african green monkey Vero cells assessed as inhibition of intracellular amastigotes replication at IC25 level 0.5 to 10 days; type: functional
Summary of the method: as §1

Trypanosoma cruzi [10] = assay: Antitrypanosomal activity against Trypanosoma cruzi IRHOD/VO/2008/SN3 metacyclic forms infected in african green monkey Vero cells assessed as inhibition of trypomastigotes level at IC25 level 0.5 to 10 days; type: functional
Summary of the method: as §1

Trypanosoma cruzi [11] = assay: Induction of ultrastructural modifications in Trypanosoma cruzi Maracay at IC25 level incubated for 96 hrs by transmission electron microscopy; type: functional, organism-based
Summary of the method: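 Maracay epimastigotes at 5 × 10^5 cells/mL exposed at IC25 for 96 h. Pellets washed in PBS, fixed in 2% paraformaldehyde/glutaraldehyde in 0.05 M cacodylate (pH 7.4) for 4 h at 4 °C, then examined by TEM.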

[12] = Inhibition of Trypanosoma cruzi IRHOD/VO/2008/SN3 epimastigotes Iron superoxide dismutase by spectrophotometry
Summary of the method: (§2)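 Enzyme from sonicated parasites in STE buffer, pH 7.8, or human erythrocyte CuZn-SOD. Activity measured as NBT reduction by superoxide (Beyer–Fridovich): methionine, NBT, Triton X-100 and riboflavin, with A560 read before and after 10 min of light. Compounds tested at 1–100 μM. Mean of five; IC50 by linear regression from Kc.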

Trypanosoma cruzi [13] = assay: Antitrypanosomal activity against Trypanosoma cruzi IRHOD/VO/2008/SN3 […] amastigotes infected in african green monkey Vero cells incubated for 72 hrs; type: functional, organism-based; conditions: IRHOD/VO/2008/SN3, Vero
Trypanosoma cruzi [14] = assay: Effect on glucose metabolism in Trypanosoma cruzi IRHOD/VO/2008/SN3 epimastigotes assessed as excreted acetate level at IC25 level incubated for 96 hrs at 28 degC by [1H]NMR spectroscopy
Trypanosoma cruzi [15] = assay: Effect on glucose metabolism in Trypanosoma cruzi IRHOD/VO/2008/SN3 epimastigotes assessed as excreted L-alanine level at IC25 level incubated for 96 hrs at 28 degC by [1H]NMR spectroscopy
[16] = Selectivity index, ratio of IC50 for african green monkey Vero cells to IC50 for Trypanosoma cruzi IRHOD/VO/2008/SN3 epimastigotes; type: toxicity, cell-based; conditions: Vero cells versus Trypanosoma cruzi epimastigotes, read-out: Ratio IC50
[17] = Selectivity index, ratio of IC50 for african green monkey Vero cells to IC50 for Trypanosoma cruzi IRHOD/VO/2008/SN3 blood trypomastigotes; type: toxicity, cell-based; conditions: Vero cells versus Trypanosoma cruzi blood trypomastigotes, read-out: Ratio IC50
[18] = Selectivity index, ratio of IC50 for african green monkey Vero cells to IC50 for Trypanosoma cruzi IRHOD/VO/2008/SN3 axenic amastigotes; type: toxicity, cell-based; conditions: Vero cells versus Trypanosoma cruzi axenic amastigotes, read-out: Ratio IC50
[19] = target: Superoxide dismutase [Cu-Zn] (Homo sapiens, UniProt P00441); assay: Inhibition of SOD1 in human erythrocytes by spectrophotometry; type: cell-based
Superoxide dismutase [Cu-Zn], sequence (P00441 whole entry): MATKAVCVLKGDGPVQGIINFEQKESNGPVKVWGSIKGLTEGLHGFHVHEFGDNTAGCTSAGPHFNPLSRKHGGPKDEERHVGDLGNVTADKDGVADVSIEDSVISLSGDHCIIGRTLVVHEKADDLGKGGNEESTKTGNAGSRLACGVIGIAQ
Summary of the method: as §2

[20] = Selectivity index, ratio of IC50 for african green monkey Vero cells to IC50 for Trypanosoma cruzi IRHOD/VO/2008/SN3 intracellular amastigotes; type: toxicity, cell-based; conditions: read-out: Ratio IC50
[21] = Toxicity against african green monkey Vero cells; type: cell-based, Chlorocebus sabaeus
Trypanosoma cruzi [22] = assay: (§3) Antitrypanosomal activity against Trypanosoma cruzi IRHOD/VO/2008/SN3 metacyclic forms infected in BALB/c mouse model of acute Chagas disease assessed as reduction parasitemia at 5 mg/kg/day, ip administered for 5 consecutive days starting on day 7 post infection until day 12 post infection and measured on day 15 to 20 post infection; type: functional
Summary of the method: (§4)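 Groups of six female BALB/c mice (6–8 weeks, 25–30 g) inoculated ip with 5 × 10^5 metacyclic trypomastigotes. Dosed ip at 5 or 15 mg/kg/day on days 7–12 pi; untreated infected controls. Mandibular-vein blood (5 μL in 495 μL PBS) counted every 3 days for 40 days in a Neubauer chamber, as parasites/mL.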

Trypanosoma cruzi [23] = assay: (§5) Antitrypanosomal activity against Trypanosoma cruzi IRHOD/VO/2008/SN3 metacyclic forms infected in BALB/c mouse model of chronic Chagas disease subjected to 3 cycles of immunosuppression with 50 mg/kg cyclophosphamide monohydrate for 3 consecutive weeks assessed as change in IgG absorbance level at 5 mg/kg/day, ip administered for 5 consecutive days starting on day 7 post infection until day 12 post infection and measured on day 150 post infection by ELISA; type: functional
Summary of the method: (§6)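 Infected, treated mice (ip 5 or 15 mg/kg/day, days 7–12 pi) kept to day 120. Half then given three 4-day cycles of cyclophosphamide at 50 mg/kg with 3-day gaps; the rest left untreated. Serum IgG measured by ELISA on parasite-excreted Fe-SOD antigen: 1:100 serum, anti-IgG peroxidase 1:1000, OPD, A492, in triplicate. Reported as immunosuppressed minus non-immunosuppressed OD.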

Trypanosoma cruzi [24] = assay: Inhibition of Trypanosoma cruzi IRHOD/VO/2008/SN3 epimastigotes Iron superoxide dismutase at 50 uM by spectrophotometry
Summary of the method: as §2

Trypanosoma cruzi [25] = assay: as §5, with “as parasitemia reactivation” for “as change in IgG absorbance”, “at 15” for “at 5”, “infection” for “infection by ELISA”; type: functional
Summary of the method: (§7)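 Female BALB/c mice (6–8 wk, 25–30 g), six per group, were infected ip with 5 × 10^5 metacyclic trypomastigotes from infected mouse blood and dosed ip daily on days 7–12 pi. From day 120 pi a subgroup got three 4-day cycles of cyclophosphamide 50 mg/kg, 3 days apart. Parasites were counted by Neubauer chamber the day after cycle three in 5 μL mandibular-vein blood (1:100 PBS). Reactivation was scored against the matching non-immunosuppressed group; three experiments.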

Trypanosoma cruzi [26] = assay: as §3, with “25” for “15 to 20”; type: functional, organism-based
Summary of the method: as §4

Trypanosoma cruzi [27] = assay: as §5, with “at 15” for “at 5”; type: functional
Summary of the method: as §6

Trypanosoma cruzi [28] = assay: as §5, with “parasitemia reactivation” for “change in IgG absorbance”, “infection” for “infection by ELISA”; type: functional
Summary of the method: as §7

Trypanosoma cruzi [29] = assay: (§8) Toxicity in Trypanosoma cruzi IRHOD/VO/2008/SN3 metacyclic forms infected BALB/c mouse model of acute Chagas disease assessed as mortality incidence at 5 mg/kg/day, ip administered for 5 consecutive days starting on day 7 post infection until day 12 post infection and measured 40 days post infection; type: organism-based; set-up: route intraperitoneal; conditions: in vivo, 960 h
Summary of the method: (§9)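 Female BALB/c mice (6–8 wk, 25–30 g), six per group, were infected ip with 5 × 10^5 metacyclic trypomastigotes from infected mouse blood. Once infection was confirmed, compound was given ip daily on days 7–12 pi. An infected untreated group served as control. Deaths were recorded during treatment, and parasitemia was counted in mandibular-vein blood every 3 days up to day 40 pi.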

Trypanosoma cruzi [30] = assay: as §3, with “at 15” for “at 5”, “day 40” for “day 15 to 20”; type: functional; set-up: scale not given: the % may be the effect or the level left; conditions: route intraperitoneal
Summary of the method: as §4

Trypanosoma cruzi [31] = assay: Antitrypanosomal activity against Trypanosoma cruzi IRHOD/VO/2008/SN3 metacyclic forms infected in BALB/c mouse model of acute Chagas disease assessed as reduction in parasitemia level at 15 mg/kg/day, ip administered for 5 consecutive days starting on day 7 post infection until day 12 post infection and measured on day 15 post infection relative to untreated control; type: functional; set-up: scale not given: the % may be the effect or the level left; conditions: route intraperitoneal
Summary of the method: as §4

[32] = as §8; type: organism-based; set-up: route intraperitoneal; conditions: BALB/c, in vivo, read-out: Activity
Summary of the method: as §9

Trypanosoma cruzi [33] = assay: as §3, with “40” for “15 to 20”; type: functional; set-up: scale not given: the % may be the effect or the level left; conditions: route intraperitoneal
Summary of the method: as §4

SMILES	Activity (Trypanosoma cruzi [1]) [%]	Activity (Trypanosoma cruzi [2])	Ratio IC50 [3]	Activity (Trypanosoma cruzi [4])	inhibition (INH) (Trypanosoma cruzi [5]) [%]	IC50 (Trypanosoma cruzi [6]) [µM]	IC50 (Trypanosoma cruzi [7]) [µM]	IC50 (Trypanosoma cruzi [8]) [µM]	inhibition (INH) (Trypanosoma cruzi [9]) [%]	inhibition (INH) (Trypanosoma cruzi [10]) [%]	Activity (Trypanosoma cruzi [11])	IC50 [12] [µM]	IC50 (Trypanosoma cruzi [13]) [µM]	Activity (Trypanosoma cruzi [14]) [%]	Activity (Trypanosoma cruzi [15])	selectivity ratio [16]	selectivity ratio [17]	selectivity ratio [18]	IC50 [19] [µM]	selectivity ratio [20]	also measured
c1ccc2c(NCCc3c[nH]cn3)nnc(NCCc3c[nH]cn3)c2c1	-15	inactive	2.6	inactive	65.1	13	22.5	18.1	48.7	63.8	Active	48	15.2	-10	inactive						
c1ccc2c(NCCCn3ccnc3)nnc(NCCCn3ccnc3)c2c1	-24	inactive	1.6	inactive	51.5	17.4	16.9	16.6	41.1	57.8	Active	41.7	12.4	-21	inactive	17.3	17.8	24.2	66	18.2	IC50 [21]: 302 µM
Clc1nnc(NCCc2c[nH]cn2)c2ccccc12	-33	-12%	5.5	inactive	83.9	8.7	9.2	9.4	62.9	85.1	Active	12.9	10.1	-21	-13%	49.1	46.5	42.3	71.5	45.5	Activity (Trypanosoma cruzi [22]): Active; deltaA (Trypanosoma cruzi [23]): 0.0103; inhibition (Trypanosoma cruzi [24]): 100%; Activity (Trypanosoma cruzi [25]): 4%; Activity (Trypanosoma cruzi [26]): Active; deltaA (Trypanosoma cruzi [27]): 0.0067; Activity (Trypanosoma cruzi [28]): 9%; Activity (Trypanosoma cruzi [29]): Non-toxic; Activity (Trypanosoma cruzi [30]): 74%; Activity (Trypanosoma cruzi [31]): 59%; IC50 [21]: 427 µM
O=C(Cn1ccnc1[N+](=O)[O-])NCc1ccccc1 [BENZNIDAZOLE]					39.4	15.9	16.4		12.5	41.6			18.9								Activity (Trypanosoma cruzi [22]; route intraperitoneal): 15.3%; Activity (Trypanosoma cruzi [26]): Active; Activity (Trypanosoma cruzi [28]): 36%; mortality at 960 h [32]: 20%; Activity (Trypanosoma cruzi [33]): 16.7%
c1ccc2c(NCCc3cnc[nH]3)nnc(NCCc3cnc[nH]3)c2c1																24.9	14.4	21.3	125	17.9	IC50 [21]: 324 µM
Clc1nnc(NCCCn2ccnc2)c2ccccc12	-38	-16%	5.8	inactive	80.3	8.8	10.2	8.9	55.8	73.9	Active	14.4	10.6	-54	-27%	49.6	42.8	41.2	83.1	49.1	Activity (Trypanosoma cruzi [22]): Active; deltaA (Trypanosoma cruzi [23]): 0.0143; inhibition (Trypanosoma cruzi [24]): 100%; Activity (Trypanosoma cruzi [25]): 8%; Activity (Trypanosoma cruzi [26]): Active; deltaA (Trypanosoma cruzi [27]): 0.0096; Activity (Trypanosoma cruzi [28]): 21%; Activity (Trypanosoma cruzi [29]): Non-toxic; Activity (Trypanosoma cruzi [30]): 61%; Activity (Trypanosoma cruzi [31]): 64%; IC50 [21]: 437 µM
